Assay results as given in ChEMBL document CHEMBL3414542, “Design and synthesis of celastrol derivatives as anticancer agents” (Eur J Med Chem, 2015).

What was measured:
[1] = target: Telomerase reverse transcriptase (Homo sapiens, UniProt O14746); test: Inhibition of telomerase in human MGC803 cell extracts after 24 hrs by TRAP-PCR-ELISA; set-up: species or system MGC-803
Procedure, shortened: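 MGC-803 cells were grown in DMEM with 10% FBS, streptomycin and penicillin at 37 °C, 5% CO2, and 5 × 10^4 cells were seeded and allowed to adhere. Cells were exposed to staurosporine and test agents (60 to 0.0821 […] series) for 24 h, then scraped, washed, lysed in RIPA buffer on ice for 30 min, and spun at 12,000 g for 20 min at 4 °C. Extract (2 µL) was run in a TRAP-PCR-ELISA with anti-DIG peroxidase detection and read at 490 nm. Values are mean ± SD.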

[2] = Anticancer activity against human SMMC7721 cells assessed as cell survival after 48 hrs by MTT assay; assay type: functional, cell-based; details: SMMC-7721, 48 h
Procedure, shortened: (§1)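 MTT colorimetric assay. MTT was added (4 h, 37 °C), followed by DMSO, and absorbance was read at 570 nm. IC50 is the concentration giving 50% cell survival. Values are the mean ± SD of three independent experiments in triplicate.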

MGC-803 [3] = test: Anticancer activity against human MGC803 cells assessed as cell survival after 48 hrs by MTT assay; assay type: functional, cell-based; details: MGC-803, 48 h; procedure, shortened: as §1
[4] = Octanol-water partition coefficient, log P of the compound by shake-flask method; assay type: physicochemical
Procedure, shortened: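 Shake-flask method: the solute was dissolved in octanol and water and its concentration in each phase was measured by HPLC. Log P is the logarithm of the octanol/aqueous concentration ratio.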

HepG2 [5] = test: Anticancer activity against human HepG2 cells assessed as cell survival after 48 hrs by MTT assay; assay type: functional, cell-based; details: HepG2, 48 h; procedure, shortened: as §1
[6] = Anticancer activity against human SGC7901 cells assessed as cell survival after 48 hrs by MTT assay; assay type: functional, cell-based; details: SGC-7901, 48 h; procedure, shortened: as §1
HepG2 [7] = test: Ratio of celastrol IC50 to compound IC50 for human HepG2 cells assessed as cell survival after 48 hrs by MTT assay; assay type: functional
SMMC-7721 [8] = test: Induction of apoptosis in human SMMC7721 cells assessed as non-viable cells at 0.5 uM after 48 hrs by annexin V/PI staining based flow cytometry (reference value: 1.56%); assay type: functional
SMMC-7721 [9] = test: Induction of apoptosis in human SMMC7721 cells assessed as normal cells at 0.5 uM after 48 hrs by annexin V/PI staining based flow cytometry (reference value: 98%); assay type: functional
MGC-803 [10] = test: Ratio of celastrol IC50 to compound IC50 for human MGC803 cells assessed as cell survival after 48 hrs by MTT assay; assay type: functional
SMMC-7721 [11] = test: Induction of apoptosis in human SMMC7721 cells assessed as necrotic cells at 0.5 uM after 48 hrs by annexin V/PI staining based flow cytometry (reference value: 0%); assay type: functional
SMMC-7721 [12] = test: Induction of apoptosis in human SMMC7721 cells assessed […] cells at 0.5 uM after 48 hrs by annexin V/PI staining based flow cytometry (reference value: 0.434%); assay type: functional; details: SMMC-7721, 48 h, read-out: Activity

Chain of Telomerase reverse transcriptase (O14746 whole entry): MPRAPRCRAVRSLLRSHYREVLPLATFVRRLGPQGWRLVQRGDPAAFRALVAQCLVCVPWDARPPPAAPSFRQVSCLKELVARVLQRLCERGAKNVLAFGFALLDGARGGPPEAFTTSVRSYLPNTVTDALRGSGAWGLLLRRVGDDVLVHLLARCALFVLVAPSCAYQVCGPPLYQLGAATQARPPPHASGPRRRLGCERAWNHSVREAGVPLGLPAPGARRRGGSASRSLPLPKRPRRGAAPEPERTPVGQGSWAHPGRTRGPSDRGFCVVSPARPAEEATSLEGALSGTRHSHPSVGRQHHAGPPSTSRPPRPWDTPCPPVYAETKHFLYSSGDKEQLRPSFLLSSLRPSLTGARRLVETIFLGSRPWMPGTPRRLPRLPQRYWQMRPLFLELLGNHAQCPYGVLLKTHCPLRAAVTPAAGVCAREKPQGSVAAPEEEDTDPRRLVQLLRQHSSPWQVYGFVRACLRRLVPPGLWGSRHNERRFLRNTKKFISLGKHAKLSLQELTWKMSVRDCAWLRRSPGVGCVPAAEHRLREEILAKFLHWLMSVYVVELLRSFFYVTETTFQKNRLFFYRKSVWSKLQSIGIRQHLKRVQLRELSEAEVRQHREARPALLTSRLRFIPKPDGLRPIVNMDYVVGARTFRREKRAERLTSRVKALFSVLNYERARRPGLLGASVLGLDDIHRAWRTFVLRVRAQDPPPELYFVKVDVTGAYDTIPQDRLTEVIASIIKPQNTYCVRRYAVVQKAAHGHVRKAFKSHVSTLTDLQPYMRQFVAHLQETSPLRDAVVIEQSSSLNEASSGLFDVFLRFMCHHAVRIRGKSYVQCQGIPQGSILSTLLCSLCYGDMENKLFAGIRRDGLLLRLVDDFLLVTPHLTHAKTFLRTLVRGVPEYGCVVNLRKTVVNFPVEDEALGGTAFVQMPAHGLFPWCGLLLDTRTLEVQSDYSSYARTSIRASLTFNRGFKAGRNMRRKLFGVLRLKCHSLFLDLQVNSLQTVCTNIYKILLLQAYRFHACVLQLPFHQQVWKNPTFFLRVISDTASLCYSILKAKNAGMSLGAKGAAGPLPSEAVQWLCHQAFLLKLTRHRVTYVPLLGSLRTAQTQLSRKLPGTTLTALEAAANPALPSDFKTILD

| Structure (SMILES) | IC50 [1] [µM] | IC50 [2] [µM] | IC50 (MGC-803 [3]) [µM] | logP [4] | IC50 (HepG2 [5]) [µM] | IC50 [6] [µM] | Ratio IC50 (HepG2 [7]) | Activity (SMMC-7721 [8]) [%] | Activity (SMMC-7721 [9]) [%] | Ratio IC50 (MGC-803 [10]) | Activity (SMMC-7721 [11]) [%] | viability at 0.5 µM (SMMC-7721 [12]) [%] |
| --- | --- | --- | --- | --- | --- | --- | --- | --- | --- | --- | --- | --- |
| C/C(=C\C(=O)Nc1ccccc1C(=O)O)c1ccc2ccccc2c1 | 0.41 |  |  |  |  |  |  |  |  |  |  |  |
| CCOC(=O)[C@]1(C)CC[C@]2(C)CC[C@]3(C)C4=CC=C5C(=CC(=O)C(O)=C5C)[C@]4(C)CC[C@@]3(C)[C@@H]2C1 | 18.6 | 9.28 | 12 | 4.98 | 15.2 | 11.5 |  |  |  |  |  |  |
| CNC(=O)[C@]1(C)CC[C@]2(C)CC[C@]3(C)C4=CC=C5C(=CC(=O)C(O)=C5C)[C@]4(C)CC[C@@]3(C)[C@@H]2C1 | 15.1 | 7.62 | 24.1 | 3.96 | 10.6 | 9.38 |  |  |  |  |  |  |
| CC1=C(O)C(=O)C=C2C1=CC=C1[C@@]2(C)CC[C@@]2(C)[C@@H]3C[C@](C)(C(=O)N(C)C)CC[C@]3(C)CC[C@]12C | 21 | 20 | 6.3 | 4.2 | 11.2 | 10.5 |  |  |  |  |  |  |
| CC1=C(O)C(=O)C=C2C1=CC=C1[C@@]2(C)CC[C@@]2(C)[C@@H]3C[C@](C)(C(=O)NCCO)CC[C@]3(C)CC[C@]12C | 0.11 | 0.3 | 0.39 | 3.44 | 0.61 | 0.16 | 6.6 | 48 | 37.6 | 4 | 1.24 | 13.2 |
| CC1=C(O)C(=O)C=C2C1=CC=C1[C@@]2(C)CC[C@@]2(C)[C@@H]3C[C@](C)(C(=O)NCC(C)O)CC[C@]3(C)CC[C@]12C (stereo partly specified) | 0.34 | 0.61 | 1.22 | 3.49 | 0.28 | 0.1 | 14.3 |  |  | 1.3 |  |  |
| CCCCNC(=O)[C@]1(C)CC[C@]2(C)CC[C@]3(C)C4=CC=C5C(=CC(=O)C(O)=C5C)[C@]4(C)CC[C@@]3(C)[C@@H]2C1 |  | 6.88 | 3.55 |  | 3.07 | 4.9 |  |  |  |  |  |  |
| CC1=C(O)C(=O)C=C2C1=CC=C1[C@@]2(C)CC[C@@]2(C)[C@@H]3C[C@](C)(C(=O)N4CCOCC4)CC[C@]3(C)CC[C@]12C | 8.01 | 10.7 | 30.7 | 3.8 | 22.7 | 8.74 |  |  |  |  |  |  |
| CC1=C(O)C(=O)C=C2C1=CC=C1[C@@]2(C)CC[C@@]2(C)[C@@H]3C[C@](C)(C(=O)N4CCN(CCN5CCOCC5)CC4)CC[C@]3(C)CC[C@]12C | 15.2 | 12.3 | 13.4 | 3.5 | 16.4 | 8.1 |  |  |  |  |  |  |
| CC1=C(O)C(=O)C=C2C1=CC=C1[C@@]2(C)CC[C@@]2(C)[C@@H]3C[C@](C)(C(=O)N4CCN(CCO)CC4)CC[C@]3(C)CC[C@]12C | 2.01 | 1.84 | 10.3 | 3.44 | 8.7 | 3.81 |  |  |  |  |  |  |
| CC1=C(O)C(=O)C=C2C1=CC=C1[C@@]2(C)CC[C@@]2(C)[C@@H]3C[C@](C)(C(=O)N4CCN(CCN(C)C)CC4)CC[C@]3(C)CC[C@]12C | 1.41 | 2.58 | 1 | 3.95 | 5.21 | 1.33 |  |  |  |  |  |  |
| CC1=C(O)C(=O)C=C2C1=CC=C1[C@@]2(C)CC[C@@]2(C)[C@@H]3C[C@](C)(C(=O)O)CC[C@]3(C)CC[C@]12C [CELASTROL] | 0.78 | 0.58 | 1.55 | 4.38 | 4.01 | 0.15 |  |  |  |  |  |  |
| COc1cccc2c1C(=O)c1c(O)c3c(c(O)c1C2=O)C[C@@](O)(C(=O)CO)C[C@@H]3O[C@H]1C[C@H](N)[C@H](O)[C@H](C)O1 [DOXORUBICIN] |  | 1.22 | 1.19 |  | 0.87 | 1.45 |  |  |  |  |  |  |
| O=c1[nH]cc(F)c(=O)[nH]1 [FLUOROURACIL] |  | 4.87 | 3.58 |  | 5.86 | 6.12 |  |  |  |  |  |  |
